Laboratory results: ChEMBL document CHEMBL1123290, “Synthesis, antimalarial activity, and quantitative structure-activity relationships of tebuquine and a series of related 5-[(7-chloro-4-quinolinyl)amino]-3-[(alkylamino)methyl] [1,1'-biphenyl]-2-ols and N omega-oxides” (1986)

Legend:
Type in all cases: functional
[1] = test system: Plasmodium berghei; assay: Antimalarial activity as 60-day survivors in infected mice (Mus musculus) after single 20 mg/kg subcutaneous dose 72hr post infection
Outline: (§1)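 Mice were infected with a normal drug-sensitive Plasmodium berghei strain. At 72 h postinfection each received one subcutaneous dose of compound dissolved or suspended in peanut oil, in five-mouse groups per dose. The read-out was the number of mice alive at 60 days postinfection, which were scored as cured.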

[2] = test system: Plasmodium berghei; assay: Difference in mean survival time in mice (Mus musculus) (control = 6.2 days) after single 40mg/kg subcutaneous dose 72hr post infection
[3] = test system: Plasmodium berghei; assay: Change in mean survival time for control (average 6.2 days) versus treated mice (Mus musculus) 72 hrs after 5 mg/kg subcutaneous dose
[4] = test system: Plasmodium berghei; assay: Antimalarial activity in primary screen
[5] = test system: Mus musculus; assay: Antimalarial activity of compound administered as a single subcutaneous dose of 10mg/kg, 72 hrs post infection measured as number of mice (Mus musculus) surviving at 60 days post infection; outline: as §1
[6] = test system: Plasmodium berghei; assay: Change in mean survival time for control (average 6.2 days) versus treated mice (Mus musculus) 72 hrs after 160 mg/kg subcutaneous dose
[7] = test system: Plasmodium berghei; assay: Change in mean survival time for control (average 6.2 days) versus treated mice (Mus musculus) 72 hrs after 10 mg/kg subcutaneous dose
[8] = test system: Plasmodium berghei; assay: Change in mean survival time for control (average 6.2 days) versus treated mice (Mus musculus) 72 hrs after […] subcutaneous dose
[9] = test system: Plasmodium berghei; assay: Antimalarial activity as 60-day survivors in Plasmodium berghei infected mice (Mus musculus) after single 160mg/kg subcutaneous dose 72 hr post infection; outline: as §1
[10] = test system: Plasmodium berghei; assay: (§2) Change in mean survival time for control (average 6.2 days) versus treated mice (Mus musculus) 72 hrs after […] subcutaneous dose
[11] = test system: Mus musculus; assay: Antimalarial activity, administered as a single subcutaneous dose of 80 mg/kg, 72 hrs post infection measured as number of mice (Mus musculus) surviving at 60 days post infection; outline: as §1
[12] = test system: Plasmodium berghei; assay: Antimalarial activity as 60-day survivors in infected mice (Mus musculus) after single 320mg/kg subcutaneous dose 72 hr post infection; outline: as §1
[13] = test system: Plasmodium berghei; assay: Change in mean survival time for control (average 6.2 days) versus treated mice (Mus musculus) 72 hrs after 20 mg/kg subcutaneous dose
[14] = test system: Mus musculus; assay: Antimalarial activity, administered as a single subcutaneous dose of 640 mg/kg, 72 hrs post infection measured as number of mice (Mus musculus) surviving at 60 days post infection; outline: as §1
[15] = test system: Mus musculus; assay: Antimalarial activity, administered as a single subcutaneous dose of 40 mg/kg, 72 hrs post infection measured as number of mice (Mus musculus) surviving at 60 days post infection; outline: as §1
[16] = test system: Plasmodium berghei; assay: Change in mean survival time for control (average 6.2 days) versus treated mice (Mus musculus) after 20 mg/kg subcutaneous dose
[17] = test system: Plasmodium berghei; assay: Change in mean survival time of Plasmodium berghei infected mice (Mus musculus) after 5 mg/kg subcutaneous dose
[18] = test system: Plasmodium berghei; assay: Change in mean survival time of Plasmodium berghei infected mice (Mus musculus) on 1.25 mg/kg subcutaneous dose
[19] = test system: Plasmodium berghei; assay: Change in mean survival time for control (average 6.2 days) versus treated mice (Mus musculus) after 320 mg/kg subcutaneous dose
[20] = test system: Plasmodium berghei; assay: Change in mean survival time of Plasmodium berghei infected mice (Mus musculus) after […] subcutaneous dose
[21] = test system: Plasmodium berghei; assay: Change in mean survival time for control (average 6.2 days) versus treated mice (Mus musculus) after 40 mg/kg subcutaneous dose
[22] = test system: Plasmodium berghei; assay: Change in mean survival time in control (average 6.2 days) versus treated mice (Mus musculus) after 80 mg/kg subcutaneous dose
[23] = test system: Plasmodium berghei; assay: Difference in mean survival time of Plasmodium berghei infected mice (Mus musculus) after 10 mg/kg subcutaneous dose
[24] = test system: Plasmodium berghei; assay: as §2; remark: listed apart in the source
[25] = test system: Plasmodium berghei; assay: Change in mean survival time for control (average 6.2 days) versus treated mice (Mus musculus) after 160 mg/kg subcutaneous dose
[26] = test system: Plasmodium berghei; assay: Change in mean survival time for control (average 6.2 days) versus treated mice (Mus musculus) 72 hrs after 640 mg/kg subcutaneous dose
[27] = test system: Plasmodium berghei; assay: Change in mean survival time for control (average 6.2 days) versus treated mice (Mus musculus) 72 hrs after 320 mg/kg subcutaneous dose
[28] = test system: Plasmodium berghei; assay: Change in mean survival time for control (average of 6.2 days) versus treated mice (Mus musculus) 72 hrs after 80 mg/kg subcutaneous dose

Row | Structure (SMILES) | No. of mice cured [1] | Delta MST [3] [days] | ED30 [4] [mg/kg] | No. of mice cured [5] | No. of mice cured [9] | Delta MST [10] [days] | No. of mice cured [11] | No. of mice cured [12] | No. of mice cured [14] | No. of mice cured [15] | Delta MST [16] [days] | Delta MST [17] [days] | Delta MST [18] [days] | Delta MST [19] [days] | Delta MST [20] [days] | Delta MST [21] [days] | Delta MST [22] [days] | Delta MST [23] [days] | Delta MST [24] [days] | Delta MST [25] | other results
1 | CCN(CC)Cc1cc(Nc2ccnc3cc(Cl)ccc23)cc(-c2c(F)c(F)c(F)c(F)c2F)c1O | 1 | 12.9 | 7.4 | 2 | 4 | 3.5 | 5 | 5 | 5 | 4 | – | – | – | – | – | – | – | – | – | – | Delta MST [2]: 20.5 days; Delta MST [6]: 47 days; Delta MST [7]: 18.8 days; Delta MST [8]: 7.9 days; Delta MST [13]: 18.8 days
2 | CCN(CC)Cc1cc(Nc2cc[n+]([O-])c3cc(Cl)ccc23)cc(-c2ccccc2F)c1O | – | – | 48.4 | – | 3 | – | – | 2 | 4 | 1 | 12.2 | 1.5 | -0.1 | 31.9 | -0.1 | 17.1 | 15.6 | 6.1 | 35.6 | 20.1 days | –
3 | CCN(CC)Cc1cc(Nc2cc[n+]([O-])c3cc(Cl)ccc23)cc(-c2ccc(SC)cc2)c1O | – | – | 158 | – | 1 | – | 1 | 4 | 2 | – | 6.5 | 1.5 | 0.1 | 18.6 | 0.5 | 10.3 | 9.4 | 2.1 | 27.3 | 19.9 days | –
4 | CCN(CC)Cc1cc(Nc2cc[n+]([O-])c3cc(Cl)ccc23)cc(-c2ccccc2)c1O | – | – | 26.3 | – | 5 | – | 2 | 3 | 3 | – | 17.4 | 5.1 | 0.3 | 24.9 | 0.3 | 29.6 | 19.9 | 7.7 | 23.9 | – | –
5 | CCN(CC)Cc1cc(Nc2ccnc3cc(Cl)ccc23)cc(-c2ccccc2)c1O | 5 | 0.7 | 10.4 | 2 | 5 | 0.3 | 5 | 5 | 5 | 5 | – | – | – | – | – | – | – | – | – | – | Delta MST [7]: 11.9 days; Delta MST [8]: 0.3 days
6 | CCN(CC)Cc1cc(Nc2ccnc3cc(Cl)ccc23)cc(-c2ccc(Cl)cc2)c1O [TEBAQUINE] | 1 | 20.7 | – | 1 | 4 | 0.1 | 5 | 2 | 1 | 5 | – | – | – | – | – | – | – | – | – | – | Delta MST [26]: 11.9 days; Delta MST [6]: 11.9 days; Delta MST [7]: 30.2 days; Delta MST [27]: 11.2 days; Delta MST [8]: 0.1 days; Delta MST [13]: 33.7 days
7 | CC(C)(C)NCc1cc(Nc2cc[n+]([O-])c3cc(Cl)ccc23)cc(-c2ccc(Cl)c(Cl)c2)c1O | – | – | – | – | 1 | – | 1 | 3 | 2 | – | 5.9 | 0.5 | -0.3 | 25.9 | -0.1 | 8.9 | 23.2 | 2.9 | – | 25.9 days | –
8 | CCCCN(CCCC)Cc1cc(Nc2cc[n+]([O-])c3cc(Cl)ccc23)cc(-c2ccc(Cl)cc2)c1O | – | – | – | – | – | 0.4 | – | – | 1 | – | 3.2 | 0.4 | 0.4 | 21.2 | -0.2 | 2.2 | 8 | -0.2 | 31.7 | 12 | –
9 | CCN(CC)Cc1cc(Nc2cc[n+]([O-])c3cc(Cl)ccc23)cc(-c2ccc(F)cc2)c1O | – | – | 19.7 | – | 5 | – | 4 | 4 | – | 2 | 14.1 | 5.1 | 0.5 | 8.6 | 2.1 | 21.7 | 23.6 | 10.5 | 15 | – | –
10 | CC(C)(C)NCc1cc(Nc2ccnc3cc(Cl)ccc23)cc(-c2ccc(F)cc2)c1O | 1 | 8.9 | – | 1 | 1 | 1.7 | 1 | – | – | 3 | – | – | – | – | – | – | – | – | – | – | Delta MST [26]: 14.4 days; Delta MST [2]: 15.2 days; Delta MST [6]: 11.9 days; Delta MST [7]: 16.5 days; Delta MST [27]: 16.6 days; Delta MST [8]: 7.5 days; Delta MST [28]: 12.4 days; Delta MST [13]: 18 days
11 | CCN(CC)Cc1cc(Nc2cc[n+]([O-])c3cc(Cl)ccc23)cc(-c2ccccc2Cl)c1O | – | – | 27.4 | – | 3 | – | 2 | 3 | 5 | 1 | 19.2 | 6.4 | -0.2 | 41.9 | -0.2 | 25.8 | 34.9 | 8 | – | 33.4 days | –
12 | CC(C)(C)NCc1cc(Nc2cc[n+]([O-])c3cc(Cl)ccc23)cc(-c2ccccc2)c1O | 1 | – | – | – | 2 | – | 1 | 3 | 3 | 1 | 21 | 4.5 | -0.3 | 14.5 | -0.1 | 21 | 15.5 | 12.5 | 14 | 23.2 days | –
13 | CCN(CC)Cc1cc(Nc2cc[n+]([O-])c3cc(Cl)ccc23)cc(-c2cccc(Cl)c2)c1O | – | – | 27.4 | – | 4 | – | 2 | 4 | 3 | 2 | 16.5 | 2.1 | 0.3 | 21.9 | 0.7 | 25.9 | 25.6 | 9.7 | 16.4 | 28.9 days | –
14 | CC(C)(C)NCc1cc(Nc2ccnc3cc(Cl)ccc23)cc(-c2ccc(C(F)(F)F)cc2)c1O | – | 11.8 | – | 1 | – | 0.2 | – | – | 3 | 2 | – | – | – | – | – | – | – | – | – | – | Delta MST [26]: 11.7 days; Delta MST [2]: 14.9 days; Delta MST [6]: 9.1 days; Delta MST [7]: 10.4 days; Delta MST [27]: 12.1 days; Delta MST [8]: 3.4 days; Delta MST [28]: 10.7 days; Delta MST [13]: 21.2 days
